Measurements: ChEMBL document CHEMBL4393674, “Synthesis, and evaluation of in vitro and in vivo anticancer activity of 14-substituted oridonin analogs: A novel and potent cell cycle arrest and apoptosis inducer through the p53-MDM2 pathway” (Eur J Med Chem, 2019)
Activity calls are given as the source filed them. The rule behind the calls is not given here.

Assays:
HCT-116 [1] = experiment: Induction of apoptotic morphological change in human HCT116 cells assessed as formation of unstructured state at 0.03 to 1 uM incubated for 24 hrs by haematoxylin-eosin staining based microscopic method; format: functional, cell-based
How it was run: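 HCT116 at 5×10^6 per well incubated 24 h at 37℃. Medium then replaced with medium containing 0.03, 0.1, 0.3 or 1.0 µM. After 24 h, cells stained by conventional haematoxylin-eosin and imaged by light microscopy to score apoptotic morphology.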

HCT-116 [2] = experiment: Induction of apoptosis in human HCT116 cell assessed as late apoptotic cells at 0.3 uM incubated for 24 hrs by annexin V/PI staining based flow cytometric analysis (reference value: 8.04%); format: functional
HCT-116 [3] = experiment: Induction of cell cycle arrest in human HCT116 cells assessed as accumulation at G1 phase at 1 uM incubated for 24 hrs by propidium iodide-staining based flow cytometric analysis (reference value: 64.90%); format: functional
HCT-116 [4] = experiment: Inhibition of colony formation in human HCT116 cells assessed as reduction in size of colonies incubated for 7 days by crystal violet staining based assay; format: functional, cell-based
How it was run: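 HCT116 cells were seeded at 600 per well in RPMI 1640 with 10% FBS. After 12 h the medium was refreshed and cells were treated with 0.03, 0.06 or 0.12 µM compound in DMSO, with DMSO alone as control, for 7 days. Cells were fixed in 4% paraformaldehyde (30 min) and stained with 0.1% crystal violet (15 min, room temperature). Colonies were aggregates of >50 cells, expressed as treated/untreated ratio, from ≥3 independent experiments.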

HCT-116 [5] = experiment: Induction of apoptosis in human HCT116 cell assessed as early apoptotic cells at 0.3 uM incubated for 24 hrs by annexin V/PI staining based flow cytometric analysis (reference value: 5.98%); format: functional
HCT-116 [6] = experiment: Induction of cell cycle arrest in human HCT116 cells assessed as accumulation at S phase at 1 uM incubated for 24 hrs by propidium iodide-staining based flow cytometric analysis (reference value: 23.30%); format: functional
HCT-116 [7] = experiment: Induction of cell cycle arrest in human HCT116 cells assessed as accumulation at G2/M phase at 0.03 uM incubated for 24 hrs by propidium iodide-staining based flow cytometric analysis (reference value: 11.90%); format: functional
HCT-116 [8] = experiment: Induction in cell cycle arrest in human HCT116 cells assessed as inhibition in cyclin A protein expression level incubated for 24 hrs by Western blot analysis; format: functional, cell-based
HCT-116 [9] = experiment: Induction of cell cycle arrest in human HCT116 cells assessed as accumulation at S phase at 0.30 uM incubated for 24 hrs by propidium iodide-staining based flow cytometric analysis (reference value: 23.30%); format: functional
HCT-116 [10] = experiment: Induction of apoptosis in human HCT116 cell assessed as increase in caspase3 protein expression level at 3 uM incubated for 24 hrs by Western blot analysis; format: functional, cell-based
HCT-116 [11] = experiment: Induction in cell cycle arrest in human HCT116 cells assessed as inhibition in cyclin A protein expression level at 3 uM incubated for 24 hrs by Western blot analysis; format: functional, cell-based
HCT-116 [12] = experiment: Induction of apoptosis in human HCT116 cell assessed as total apoptotic cells incubated for 24 hrs by annexin V/PI staining based flow cytometric analysis; format: functional
HCT-116 [13] = experiment: Induction of apoptotic morphological change in human HCT116 cells assessed as loss of original morphology at 0.03 to 1 uM incubated for 24 hrs by haematoxylin-eosin staining based microscopic method; format: functional, cell-based
How it was run: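 HCT116 cells were plated in 6-well plates and held 24 h at 37℃. The medium was then replaced with medium containing 0.03, 0.1, 0.3 or 1.0 µM compound for 24 h. Cells were given conventional haematoxylin-eosin staining, and morphology was imaged under an optical microscope.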

HCT-116 [14] = experiment: Induction of apoptosis in human HCT116 cell assessed as necrotic cells at 1 uM incubated for 24 hrs by annexin V/PI staining based flow cytometric analysis (reference value: 5.62%); format: functional
HCT-116 [15] = experiment: Induction of apoptosis in human HCT116 cell assessed as necrotic cells at 3 uM incubated for 24 hrs by annexin V/PI staining based flow cytometric analysis (reference value: 5.62%); format: functional
HCT-116 [16] = experiment: Induction of apoptosis in human HCT116 cell assessed as live cells at 0.3 uM incubated for 24 hrs by annexin V/PI staining based flow cytometric analysis (reference value: 80.4%); format: functional

`C=C1C(=O)[C@]23[C@H](OC(=O)c4cc5ccc(OC)cc5[nH]4)[C@H]1CC[C@H]2[C@@]12CO[C@]3(O)[C@@H](O)[C@@H]1C(C)(C)CC[C@@H]2O` was tested, and the Activity (HCT-116 [1]) was “Active”, the Activity (HCT-116 [2]) was 34.7% and the Activity (HCT-116 [3]) was 30.66%. The inhibition (HCT-116 [4]) was “Dose-dependent effect”, the Activity (HCT-116 [5]) was 17.5% and the Activity (HCT-116 [6]) was 29.92%. The Activity (HCT-116 [7]) was 22.98%, the inhibition (HCT-116 [8]) was “Dose-dependent effect” and the Activity (HCT-116 [9]) was 26.79%. For the same compound, the Activity (HCT-116 [10]) was “Active”, the inhibition (HCT-116 [11]) was “Active” and the Activity (HCT-116 [12]) was “Dose-dependent effect”. For the same compound, the Activity (HCT-116 [13]) was “Active”, the Activity (HCT-116 [14]) was 2.95% and the Activity (HCT-116 [15]) was 0.6%. It also gave an Activity (HCT-116 [16]) of 44.4%.
